Screening results deposited in PubChem BioAssay by several laboratories.
Most compounds without a hit are left out; they make up all but 3.9% or so of the library.
Pf gametocyte: P. falciparum stage V gametocyte viability inhibition | AID 743093 | P. falciparum stage V gametocytes, ATP luminescence, 24 h | 150,000 compounds, 0.065% hits | inhibition, % at 10.9 µM;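 active = inhibition above the mean plus 3 SD of compounds within the control limits, set per campaign, cut at about 38% in these data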;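 note: 0% = DMSO wells and 100% = medium only without gametocytes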
NF-kB neuron act: NF-kB expression increase, human neuronal cells | NF-kB reporter expression; stronger effect = higher value | fold change at 12.5 µM | 190,000 compounds, 1.6% hits | AID 1239; in the data active = fold change above about 3.3
STAT1 blocker: STAT1 signaling inhibition. NIH 3T3 STAT1-luciferase reporter, IFN-gamma, luminescence. inhibition, % at 5.5 µM. 200,000 compounds, 0.35% hits;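 active = inhibition above a set limit, the mean inhibition across all tested compounds plus 3 SD, cut at about 34% in these data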;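 note: 0% = IFN-gamma with DMSO and 100% = IFN-gamma with 300 µM nifuroxazide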
STAT1 activator: increases IFN-gamma driven STAT1 reporter signal | NIH 3T3 STAT1-luciferase reporter, luminescence; 100% = IFN-gamma alone, no compound | activation (% of control), % at 5.5 µM | 200,000 compounds, 2.6% hits;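 active = activation above the screen-wide mean activation plus 3 SD, cut at about 130% in these data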;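 note: raw ratio to IFN-gamma control signal so 100% means no change and 0% no light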
STAT3 act: STAT3 signaling activation | U3A cells, IL-6 STAT3-luciferase reporter, luminescence; 100% = signal with IL-6 EC80 alone | activation (% of control), % at 5.6 µM | 190,000 compounds, 0.91% hits | AID 871;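 active = activation above the screen-wide mean of compound activation plus 3 SD, cut at about 130% in these data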;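 note: 0% = background luminescence of wells with medium and substrate only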
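Test system: Human STAT1-deficient U3A cells with stable STAT3-luciferase reporter | Also added: Interleukin-6, 33 ng/mL | Timing: Compound pre-incubation 1 h before IL-6, then 6 h stimulation at 37 °C | Technique: Luciferase reporter luminescence | Read-out: Percent of IL-6-only median luminescence | Benchmarks: IL-6-only wells as 100% reference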
APP 5'UTR act: APP 5'UTR luciferase reporter activation | SH-SY5Y APP 5'UTR luciferase reporter, luminescence; zero percent = DMSO vehicle wells | activation, % at 2 µM | 190,000 compounds, 1% hits;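 active = activation above a set limit, based on mean plus 3 SD of controls, cut at about 140% in these data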
Numbers without * were called inactive; · = no result shown.

SMILES | Pf gametocyte | NF-kB neuron act | STAT1 blocker | STAT1 activator | STAT3 act | APP 5'UTR act
CN(C)/C=N/c1c(C#N)cnn1-c1ccccc1 | -32 | 0.96 | 6 | 94 | 105 | -1
COc1ccc(Oc2nc(-c3cccnc3)nc3ccccc23)cc1 | 12 | · | · | · | · | ·
O=C(Nc1ccc2c(c1)OCO2)OCc1ccccc1 | · | 5.1* | -38 | 135* | 99 | 140*
Cc1cccc(N(C(=O)C(F)(F)F)C(C(=O)NC2CCCCC2)c2cccs2)c1 (stereo not given) | · | 1.1 | 4 | 97 | 104 | 12
C#CCOCCOCCOCCNc1nc(N2CCOCC2)nc(N2CCN(C(=O)[C@H](C)n3cc(CCC(=O)O)nn3)CC2)n1 | 32 | · | · | · | · | ·
C=CCN=c1scc(-c2ccccc2)n1/N=C/c1ccccn1 | · | 7.5* | -126 | 215* | 78 | 99
CN1CCN(CC(=O)N(C)c2nc(-c3ccccc3)cs2)CC1 | -5 | 1.4 | -36 | 134* | 111 | 106
Clc1cccc(OCc2nc(-c3ccncc3)no2)c1 | -3 | 0.77 | -15 | 114 | 97 | -4
O=C(CC1CCC1)NC(c1ccccc1)c1ccccc1 | 10 | 1 | -6 | 103 | 105 | 5
O=C(Cn1ccc(NC(=O)OCc2ccccc2)nc1=O)NCc1ccc2[nH]ccc2c1 | -17 | · | · | · | · | ·
O=C(COc1cc(F)ccc1[N+](=O)[O-])Nc1cccc(Br)c1 | -18 | 1.3 | -33 | 129* | 90 | 40
COc1cc(OC)cc(C(=O)Nc2nnc(NC(=S)Nc3ccccc3)s2)c1 | · | 1.2 | 7 | 94 | 50 | 15
O=C(NCCc1ccccc1)Nc1ccc2c(c1)OCO2 | -21 | 4.3* | -48 | 140* | 112 | 115
Cc1cc(C)c(NC(=O)CCCCCNC2CCCCC2)c(C)c1 | -1 | · | · | · | · | ·
Cc1cc(C)cc(NC(=O)c2ccc3nc[nH]c3c2)c1 | 2 | 1.3 | -3 | 103 | 109 | 1
CC(C)c1ccc(-n2nc3ccc(N)cc3n2)cc1 | · | 4.9* | 17 | 84 | 83 | 117
O=C(Nc1nc2ccc([N+](=O)[O-])cc2s1)C1CCCO1 (stereo not given) | -2 | 2.2 | -38 | 136* | 92 | 62
CCOc1ccc(OCc2cccc(C(=O)N/N=C/c3cccnc3)c2)cc1 | · | 1.9 | 62* | 45 | 19 | 20
Cc1ccc(-c2nc3nc4ccccc4nc3n2Cc2ccco2)cc1 | · | 2.6 | -27 | 124 | 75 | 181*
O=C1c2ccccc2NC(c2ccccc2Cl)N1N=C1CCCCCC1 (stereo not given) | -2 | 1.7 | -43 | 139* | 104 | 44
CCOC(=O)C(=CNc1cc(C)ccc1[N+](=O)[O-])C(=O)OCC | 7 | · | · | · | · | ·
O=C(Nc1ccccc1Oc1ccccc1)c1cc([N+](=O)[O-])ccc1Cl | · | 0.64 | 5 | 96 | 98 | 2
Fc1ccc(-c2nc3c(Cl)cc(C(F)(F)F)cn3c2Cl)cc1 | 3 | 2.1 | -11 | 110 | 134* | -2
C=CCSc1n[nH]c(-c2ccc(OCCC)cc2)n1 | · | 3.8* | -51 | 150* | 99 | 103
Fc1cccc(/C=N/Nc2ccccn2)c1 | 10 | 2.3 | -41 | 138* | 100 | 113
SMILES | Pf gametocyte | NF-kB neuron act | STAT1 blocker | STAT1 activator | STAT3 act | APP 5'UTR act
Cc1cccc(C(=O)Nc2sc(C)c(-c3ccccc3)c2C#N)c1 | -24 | 3.5* | -36 | 133* | 94 | 27
CC(=O)Nc1nc(SCC(=O)Nc2nnc(C)s2)[nH]c(=O)c1NC(=O)c1cccs1 | -18 | 1.1 | -15 | 111 | 100 | -4
COc1cc(C(=O)Nc2nc3ccc(S(C)(=O)=O)cc3s2)cc(OC)c1C | -23 | · | · | · | · | ·
Cc1ccc(NC(=O)c2noc3c2CCC3)cc1C | 3 | 8.3* | -11 | 108 | 95 | 182*
C/C(CC(=O)Nc1ccc(F)cc1)=N\NC(=O)c1ccccn1 | -24 | 1.3 | -28 | 126 | 100 | 91
Nn1c(SCc2ccccc2)nc2c(cnn2-c2ccccc2)c1=O | 19 | 2.1 | -39 | 135* | 98 | 93
O=C(NCc1ccc(Cl)cc1)c1cnn2ccccc12 | · | 2.4 | -34 | 131* | 106 | 77
COc1cc(CC(=O)OCn2nnc3ccccc3c2=O)cc(OC)c1OC | · | 1.3 | 10 | 89 | 100 | 9
Clc1ccc(-c2nnc(Sc3nc4ccccc4o3)c3ccccc23)cc1 | 4 | 4.2* | -4 | 103 | 97 | 11
C=C(C)CN(CC)C(=O)CC1C(=O)NCCN1C (stereo not given) | 16 | 1.2 | -9 | 108 | 96 | 3
COc1ccccc1-c1cc(C(=O)NCCc2ccccc2)no1 | · | 3.8* | -21 | 120 | 98 | 51
COc1ccc(C2=NN(C(C#N)c3ccc(OC)c(OC)c3)C(c3ccccc3)C2)cc1 (stereo not given) | · | 6.1* | -27 | 124 | 103 | 155*
COc1ccc2nc(NC(=O)C3COc4ccccc4O3)sc2c1 (stereo not given) | · | 3.4* | -12 | 111 | 75 | 132
CC(C)(C)C(C(=O)Oc1ccccc1)c1ccccc1 (stereo not given) | 5 | · | · | · | · | ·
CC(C)n1nnnc1SCC(=O)c1ccc2c(c1)OCCO2 | · | 2.2 | -14 | 112 | 98 | 156*
C=CCc1ccc(OCCCCNC2CCCC2)c(OC)c1 | -28 | 1.2 | -1 | 98 | 92 | -10
COc1ccc([C@H]2CC(=O)C=C(c3cccc(C#N)c3)C2)cc1 | 11 | · | · | · | · | ·
CCOC(=O)c1nnsc1N | 2 | · | · | · | · | ·
CC(c1ccccc1)n1c(-c2cccs2)nc2c(c(=O)c3ccccc3n2C)c1=O (stereo not given) | -13 | · | · | · | · | ·
O=c1c(Cl)c(N2CCOCC2)cnn1-c1nc2ccccc2[nH]1 | · | 1.3 | -42 | 136* | 83 | 104
O=[N+]([O-])c1nn(-c2ccc3c(c2)OCCO3)n(O)c1=NCc1ccccc1Cl | · | 2.5 | -52 | 146* | 104 | 32
O=C(/C=C/Nc1cccc(O)c1)c1ccccc1 | · | 6.3* | 7 | 95 | 32 | 184*
CN1CCN(S(=O)(=O)c2ccc3c(c2)OCCO3)CC1 | · | 1.1 | 2 | 98 | 86 | 4
O=C(/C=C/c1c(Cl)cccc1Cl)NCCCn1ccnc1 | 11 | · | · | · | · | ·
N=C1C(c2nc3ccccc3s2)=C(O)CN1C1CCCCC1 | -19 | 1.1 | -53 | 147* | 109 | 42
CC[C@H](C)Cc1cn([C@@H](CCCN=C(N)N)C(=O)NCCCCCCCCCCC(=O)N2CCNCC2)nn1 | -13 | · | · | · | · | ·
